Experimental data as given in ChEMBL document CHEMBL3244397, “New dopaminergic and potential anti-parkinson compounds, N,N-disubstituted beta-(3,4-dihydroxyphenyl)ethylamines” (J Med Chem, 1978).

What was measured:
[1] = system: Mus musculus; assay: Antiparkinsonian activity in caudectomized mouse assessed as onset of curvature at 0.348 umol/g, ip; assay type: functional
How it was run: (§1)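 Hydrochlorides in 0.9% saline (0.4-0.6 mL) were given ip in random groups of six, with 5-6-day intervals between retests. A blinded observer recorded onset and duration of asymmetric posture; mean and SE per six mice.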

[2] = system: Mus musculus; assay: Antiparkinsonian activity in caudectomized mouse assessed as duration of curvature at 0.087 umol/g, ip; assay type: functional; how it was run: as §1
[3] = system: Mus musculus; assay: Antiparkinsonian activity in caudectomized mouse assessed as duration of curvature at 0.348 umol/g, ip; assay type: functional; how it was run: as §1
[4] = system: Rattus norvegicus; assay: Antiparkinsonian activity in Nigra-lesioned rat assessed as number of turns per 98 mins at 0.087 umol/g, ip; assay type: functional
How it was run: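 Male Sprague-Dawley rats given 6-hydroxydopamine stereotaxically into the right substantia nigra. Used ≥4 weeks post-lesion if they rotated away from the lesion after reference agonist (1.0 µg/g ip). Compounds given ip as hydrochloride salts in 0.9% saline, […], to the same six rats at 5-day intervals. Turns counted in automatic rotometers. Mean ± SE of total turns and duration.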

[5] = system: Mus musculus; assay: Antiparkinsonian activity in caudectomized mouse assessed as onset of curvature at 0.087 umol/g, ip; assay type: functional; how it was run: as §1
[6] = system: Rattus norvegicus; assay: Antiparkinsonian activity in Nigra-lesioned rat assessed as number of turns per 45 mins at 0.087 umol/g, ip; assay type: functional
How it was run: (§2)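 Male Sprague-Dawley rats given 6-hydroxydopamine stereotaxically into the right substantia nigra. Used ≥4 weeks later if they turned away from the lesion after la (1.0 µg/g). The same six rats were dosed ip at 5-day intervals as hydrochloride in 0.9% saline; a saline-injected rat served as control. Turns were counted in automatic rotometers; mean and SE of total turns and duration.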

[7] = system: Mus musculus; assay: Antiparkinsonian activity in caudectomized mouse assessed as duration of curvature at 0.435 umol/g, ip; assay type: functional; how it was run: as §1
[8] = system: Mus musculus; assay: Antiparkinsonian activity in caudectomized mouse assessed as onset of curvature at 0.174 umol/g, ip; assay type: functional; how it was run: as §1
[9] = system: Mus musculus; assay: Antiparkinsonian activity in caudectomized mouse assessed as duration of curvature at 0.174 umol/g, ip; assay type: functional; how it was run: as §1
[10] = system: Rattus norvegicus; assay: Antiparkinsonian activity in Nigra-lesioned rat assessed as number of turns per 79 mins at 0.087 umol/g, ip; assay type: functional; how it was run: as §2
[11] = system: Mus musculus; assay: Antiparkinsonian activity in caudectomized mouse assessed as duration of curvature at 0.305 umol/g, ip; assay type: functional; how it was run: as §1
[12] = system: Mus musculus; assay: Toxicity in caudectomized mouse assessed as mortality at 0.305 umol/g, ip; assay type: organism-based; conditions: in vivo
How it was run: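 Caudectomized mice, screened for postural response to la (1.0 µg/g), received hydrochloride ip in 0.9% saline. Deaths during behavioural observation were recorded; in one case eight mice were tested.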

[13] = system: Rattus norvegicus; assay: Antiparkinsonian activity in Nigra-lesioned rat assessed as number of turns at 0.348 umol/g, ip; assay type: functional; how it was run: as §2
[14] = system: Rattus norvegicus; assay: Antiparkinsonian activity in Nigra-lesioned rat assessed as number of turns per 48 mins at 0.087 umol/g, ip; assay type: functional; how it was run: as §2
[15] = system: Rattus norvegicus; assay: Antiparkinsonian activity in Nigra-lesioned rat assessed as number of turns per 83 mins at 0.003 umol/g, ip; assay type: functional; how it was run: as §2
[16] = system: Mus musculus; assay: Antiparkinsonian activity in caudectomized mouse assessed as onset of curvature at 0.003 umol/g, ip; assay type: functional; how it was run: as §1
[17] = system: Mus musculus; assay: Antiparkinsonian activity in caudectomized mouse assessed as duration of curvature at 0.003 umol/g, ip; assay type: functional; how it was run: as §1

CN(CCc1ccccc1)CCc1ccc(O)c(O)c1.Cl
Time [1]: 6.7 min | Time [2]: 0 min | Time [3]: 21.2 min

CCCN(CCc1ccccc1)CCc1ccc(O)c(O)c1.Cl
Time [2]: 15.4 min | Activity [4]: 1065 | Time [5]: 5 min

CCCCN(CCC)CCc1ccc(O)c(O)c1.Cl
Time [2]: 6.5 min | Time [5]: 4.6 min | Activity [6]: 552

CCCCN(CCCC)CCc1ccc(O)c(O)c1.Cl
Time [3]: 0 min | Time [7]: 0 min

CCCCCNCCc1ccc(O)c(O)c1.Cl
Time [3]: 0 min

CCCCCN(C)CCc1ccc(O)c(O)c1.Cl
Time [1]: 14.6 min | Time [2]: 0 min | Time [8]: 3.8 min | Time [3]: 20.6 min | Time [9]: 2.5 min

CCCCCN(CCC)CCc1ccc(O)c(O)c1.I
Activity [10]: 628 | Time [2]: 14 min | Time [5]: 4.2 min

CCCCCN(CCCCC)CCc1ccc(O)c(O)c1.Cl
Time [11]: 0 min | Activity [12]: Toxic

CC(C)CNCCc1ccc(O)c(O)c1.Cl
Time [3]: 0 min

CC(C)CN(C)CCc1ccc(O)c(O)c1.Cl
Time [1]: 3.6 min | Time [2]: 0 min | Time [8]: 4 min | Time [3]: 31.8 min | Time [9]: 2.8 min

CCCN(CCc1ccc(O)c(O)c1)CC(C)C.Cl
Time [2]: 10 min | Time [5]: 3.9 min

Cl.Oc1ccc(CCNCCc2ccccc2)cc1O
Time [3]: 0 min

CCCCN(CCC)CCc1ccc2c(c1)OCO2.Cl
Activity [13]: 0 | Time [3]: 0 min

CCCCN(CCC)CCc1ccc(O)c(O)c1.I
Activity [14]: 457 | Time [2]: 6.7 min | Time [5]: 3.5 min

CN1CCc2cccc3c2[C@H]1Cc1ccc(O)c(O)c1-3 [APOMORPHINE]
Activity [15]: 828 | Time [16]: 5 min | Time [17]: 14.2 min
